Test results reported in PubChem BioAssay AID2509 (Broad Institute, 2010).
Activity calls are given as the source filed them.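 The calls were made as follows: active = compounds cutting phorbol ester driven platelet P-selectin display by over 50% in every run; inconclusive = over 50% in some runs but not others; inactive = 50% or less in every run.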

Tested on: human washed platelets, PMA-induced P-selectin, flow cytometry
Assay: inhibitors of PMA-stimulated platelet P-selectin exposure, selectivity assay for platelet activation inhibitor project, cell-based, fluorescence, flow cytometry, platelets (AID 2509)
Details: at 30 µM; active compounds read high
Method in brief: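 System: platelets, PMA-induced surface P-selectin expression / Probe or stimulus: PMA at 5 nM, platelet activating stimulus / Dosing: single compound dose of 30 µM / Schedule: 20 min compound, 15 min PMA, 20 min antibody / Signal: flow cytometry, PE anti-P-selectin label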

| Compound | inhibition |
| --- | --- |
| C/C(=N/NC(=O)C1CCCC1)c1ccc(NC(=O)C(F)(F)F)cc1 | 9.5% (inactive) |
| Cc1ccc(-n2c(N)c(C#N)c(-c3ccccc3)c(C#N)c2=O)cc1 | 5.5% (inactive) |
